ChEMBL document CHEMBL1145545, “Discovery of a novel A2B adenosine receptor antagonist as a clinical candidate for chronic inflammatory airway diseases” (J Med Chem, 2008)
Values belong to the molecule of their own block, whether it stands above or below them.

Legend:
[1] = organism: Homo sapiens; test: Selectivity for human recombinant adenosine A2B receptor over human recombinant adenosine A1 receptor
[2] = molecular target: T1, Adenosine receptor A2b (Homo sapiens, UniProt P29275); test: Displacement of [3H]ZM-241385 from human recombinant adenosine A2B receptor expressed in HEK293 cells; type: cell-based
T1 sequence (P29275 whole entry): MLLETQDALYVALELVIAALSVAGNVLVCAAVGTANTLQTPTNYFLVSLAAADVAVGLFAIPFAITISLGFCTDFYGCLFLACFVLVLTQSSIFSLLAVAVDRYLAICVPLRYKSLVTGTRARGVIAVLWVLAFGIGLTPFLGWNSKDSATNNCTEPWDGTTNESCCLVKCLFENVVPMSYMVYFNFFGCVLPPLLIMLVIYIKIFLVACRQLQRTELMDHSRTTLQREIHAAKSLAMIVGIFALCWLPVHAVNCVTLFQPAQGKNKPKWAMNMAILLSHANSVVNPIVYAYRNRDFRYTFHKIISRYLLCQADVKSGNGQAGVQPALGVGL
Summary of the method: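 Membranes from HEK293 cells stably expressing human A2B receptor; competition with 10 nM radioligand, 50 µg membrane protein, in 50 mM Tris/1 mM EDTA with 1 U/mL adenosine deaminase, 25 °C for 90 min with gentle agitation; filtration, four ice-cold Tris/MgCl2 washes. Nonspecific binding defined with 10 µM unlabelled ligand; Ki calculated.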

[3] = molecular target: T2, Adenosine receptor A1 (Homo sapiens, UniProt P30542); test: Displacement of [3H]CPX from human recombinant adenosine A1 receptor expressed in CHO cells; type: cell-based
T2 sequence (P30542 whole entry): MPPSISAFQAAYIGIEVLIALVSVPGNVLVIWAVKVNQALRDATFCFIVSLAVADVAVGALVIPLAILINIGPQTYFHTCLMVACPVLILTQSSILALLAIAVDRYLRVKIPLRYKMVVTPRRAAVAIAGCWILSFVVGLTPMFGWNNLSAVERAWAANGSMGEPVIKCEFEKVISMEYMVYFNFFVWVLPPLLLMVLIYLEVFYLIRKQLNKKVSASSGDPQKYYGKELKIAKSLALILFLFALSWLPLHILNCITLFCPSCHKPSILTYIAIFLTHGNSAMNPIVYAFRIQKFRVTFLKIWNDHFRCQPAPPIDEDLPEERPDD
Summary of the method: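 CHO cell membranes stably expressing human A1 receptor; 0.5 nM [3H]CPX competed with test compound in 50 mM Tris/1 mM EDTA plus 1 U/mL adenosine deaminase, 25 °C, 90 min, gentle agitation; filtration and four ice-cold Tris/MgCl2 washes. Nonspecific binding defined with 1 µM CPX; Ki values derived.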

[4] = molecular target: Adenosine receptor A2a (Homo sapiens, UniProt P29274); test: Displacement of [3H]ZM-241385 from human recombinant adenosine A2A receptor expressed in HEK293 cells; type: cell-based
Sequence of Adenosine receptor A2a (P29274 whole entry): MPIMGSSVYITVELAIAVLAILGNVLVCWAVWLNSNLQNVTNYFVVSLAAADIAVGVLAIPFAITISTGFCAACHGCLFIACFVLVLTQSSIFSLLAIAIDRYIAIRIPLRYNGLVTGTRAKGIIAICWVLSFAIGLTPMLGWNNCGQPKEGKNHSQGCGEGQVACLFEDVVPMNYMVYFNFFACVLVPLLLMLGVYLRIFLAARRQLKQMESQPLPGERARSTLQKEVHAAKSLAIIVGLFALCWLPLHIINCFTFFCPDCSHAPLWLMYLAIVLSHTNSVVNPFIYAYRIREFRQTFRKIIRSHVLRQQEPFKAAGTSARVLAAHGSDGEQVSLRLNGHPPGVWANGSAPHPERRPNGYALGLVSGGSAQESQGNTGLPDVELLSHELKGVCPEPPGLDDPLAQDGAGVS
Summary of the method: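 Membranes from HEK293 cells stably expressing human A2A receptor; 2 nM radioligand competed in 50 mM Tris/1 mM EDTA with 1 U/mL adenosine deaminase for 90 min at 25 °C with agitation; filtration, four ice-cold Tris/MgCl2 washes. Nonspecific binding defined with 1 µM unlabelled ligand; Ki computed.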

[5] = molecular target: T3, Adenosine receptor A3 (Homo sapiens, UniProt P0DMS8); test: Displacement of [125I]ABMECA from human recombinant adenosine A3 receptor expressed in CHO cells; type: cell-based
T3 sequence (P0DMS8 whole entry): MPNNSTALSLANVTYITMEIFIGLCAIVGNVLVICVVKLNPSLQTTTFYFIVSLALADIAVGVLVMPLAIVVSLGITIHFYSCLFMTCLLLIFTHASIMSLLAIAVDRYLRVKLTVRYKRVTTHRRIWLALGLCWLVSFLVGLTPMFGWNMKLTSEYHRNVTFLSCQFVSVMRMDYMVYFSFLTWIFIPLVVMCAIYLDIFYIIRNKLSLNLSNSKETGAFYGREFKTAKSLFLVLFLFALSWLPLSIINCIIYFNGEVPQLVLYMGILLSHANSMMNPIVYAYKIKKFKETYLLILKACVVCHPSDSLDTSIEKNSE
Summary of the method: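 Human A3 receptor stably expressed in CHO cells; membranes incubated with 0.1 nM 125I-AB-MECA and test compound in 50 mM Tris, 1 mM EDTA, 10 mM MgCl2 plus 1 U/mL adenosine deaminase, 25 °C, 90 min; filtration, four ice-cold washes. Nonspecific binding defined with 1 µM IB-MECA; Ki determined.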

[6] = organism: Homo sapiens; test: Selectivity for human recombinant adenosine A2B receptor over human recombinant adenosine A2A receptor
[7] = organism: Homo sapiens; test: Selectivity for human recombinant adenosine A2B receptor over human recombinant adenosine A3 receptor
[8] = Cmax in Sprague-Dawley rat at 2 mg/kg, po; type: ADME, organism-based; set-up: dose 2 mg/kg, route oral; conditions: in vivo
[9] = Plasma concentration in Sprague-Dawley rat at 2 mg/kg, po after 4 hrs; type: ADME, organism-based; set-up: dose 2 mg/kg, route oral
[10] = Plasma concentration in Sprague-Dawley rat at 2 mg/kg, po after 6 hrs; type: ADME, organism-based; set-up: dose 2 mg/kg, route oral
[11] = AUC (0 to tlast) in Sprague-Dawley rat at 2 mg/kg, po; type: ADME, organism-based; set-up: dose 2 mg/kg, route oral; conditions: plasma
[12] = Tmax in Sprague-Dawley rat at 2 mg/kg, po; type: ADME, organism-based; set-up: dose 2 mg/kg, route oral; conditions: in vivo
[13] = molecular target: T4, Adenosine receptor A2b (Mus musculus) (UniProt Q60614); test: Antagonist activity at mouse adenosine A2B receptor expressed in NIH3T3 cells assessed as inhibition of NECA-induced cAMP accumulation; type: functional, cell-based
T4 sequence (whole entry): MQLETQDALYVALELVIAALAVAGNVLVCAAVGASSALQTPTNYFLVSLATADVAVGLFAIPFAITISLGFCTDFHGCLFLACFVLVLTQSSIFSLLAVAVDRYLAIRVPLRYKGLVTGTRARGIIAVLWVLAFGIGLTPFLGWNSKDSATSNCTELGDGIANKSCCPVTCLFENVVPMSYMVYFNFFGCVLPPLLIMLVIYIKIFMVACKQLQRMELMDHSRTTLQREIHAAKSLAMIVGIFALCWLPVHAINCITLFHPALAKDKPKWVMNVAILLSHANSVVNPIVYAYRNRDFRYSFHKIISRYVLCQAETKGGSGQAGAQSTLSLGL
Summary of the method: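 Mouse NIH/3T3 cells stimulated with NECA (1 nM to 100 µM) without or with increasing antagonist concentrations; cAMP accumulation measured. KB obtained by Schild analysis; mean ± SEM of three experiments in duplicate.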

[14] = Half life in Sprague-Dawley rat at 2 mg/kg, po; type: ADME, organism-based; set-up: dose 2 mg/kg, route oral; conditions: in vivo

SMILES: CCCn1c(=O)c2[nH]c(-c3cnn(Cc4noc(-c5ccc(C(F)(F)F)cc5)n4)c3)nc2n(CC)c1=O
Ratio Ki [1]: > 250
Ki [2]: 0.024 µM
Ki [3]: > 6 µM
Ki [4]: > 5 µM
Ki [5]: > 9 µM
Ratio Ki [6]: > 208
Ratio Ki [7]: > 375
Cmax [8]: 34.6 ng/mL
concentration at 4 h [9]: 7.75 ng/mL
concentration at 6 h [10]: 17.3 ng/mL
AUC(0-t) [11]: 65.6 ng·h/mL
Tmax [12]: 6 h

SMILES: CC(C)Cn1c(=O)c2[nH]c(-c3cnn(Cc4cccc(F)c4)c3)nc2n(C)c1=O
Ratio Ki [1]: 6
Ki [2]: 0.06 µM
Ki [3]: 0.352 µM
Ki [4]: 0.301 µM
Ki [5]: 0.107 µM
Ratio Ki [6]: 5
Ratio Ki [7]: 2

SMILES: CCCn1c(=O)c2[nH]c(-c3cnn(Cc4nc(-c5ccc(Cl)cc5)no4)c3)nc2n(CC)c1=O
Ratio Ki [1]: 56
Ki [2]: 0.016 µM
Ki [3]: 0.91 µM
Ki [4]: 3.78 µM
Ki [5]: 0.413 µM
Ratio Ki [6]: 236
Ratio Ki [7]: 25

SMILES: CCn1c(=O)n(CC(C)C)c(=O)c2[nH]c(-c3cnn(Cc4ccc(C(F)(F)F)nc4)c3)nc21
Ratio Ki [1]: 180
Ki [2]: 0.02 µM
Ki [3]: 3.59 µM
Ki [4]: 5.41 µM
Ki [5]: 0.35 µM
Ratio Ki [6]: 270
Ratio Ki [7]: 17

SMILES: CCCn1c(=O)c2[nH]c(-c3cnn(Cc4cccc(C(F)(F)F)c4)c3)nc2n(CC)c1=O [GS 6201]
Ratio Ki [1]: 88
Ki [2]: 0.022 µM
Ki [3]: 1.94 µM
Ki [4]: 3.28 µM
Ki [5]: 1.07 µM
Ratio Ki [6]: 149
Ratio Ki [7]: 48
Kb [13]: 0.002 µM
Cmax [8]: 1110 ng/mL
half-life [14]: 4.25 h

SMILES: CCCn1c(=O)c2[nH]c(-c3cnn(Cc4ccc(C(F)(F)F)nc4)c3)nc2n(CC)c1=O
Ratio Ki [1]: 139
Ki [2]: 0.018 µM
Ki [3]: 2.5 µM
Ki [4]: 2.25 µM
Ki [5]: 0.44 µM
Ratio Ki [6]: 125
Ratio Ki [7]: 24
Cmax [8]: 671 ng/mL
half-life [14]: 9.7 h

Now those with a lower Ki [2], led by results:

Ratio Ki [1]: 57
Ki [2]: 0.011 µM
Ki [3]: 0.631 µM
Ki [4]: 1.09 µM
Ki [5]: 0.25 µM
Ratio Ki [6]: 99
Ratio Ki [7]: 23
SMILES: CCn1c(=O)n(CC(C)C)c(=O)c2[nH]c(-c3cnn(Cc4cccc(C(F)(F)F)c4)c3)nc21

Ratio Ki [1]: 45
Ki [2]: 0.006 µM
Ki [3]: 0.274 µM
Ki [4]: 0.234 µM
Ki [5]: 0.262 µM
Ratio Ki [6]: 39
Ratio Ki [7]: 43
SMILES: CCn1c(=O)c2[nH]c(-c3cnn(Cc4cccc(C(F)(F)F)c4)c3)nc2n(C)c1=O

Ratio Ki [1]: 22
Ki [2]: 0.013 µM
Ki [3]: 0.29 µM
Ki [4]: 0.139 µM
Ki [5]: 0.095 µM
Ratio Ki [6]: 10
Ratio Ki [7]: 7
SMILES: CCCn1c(=O)c2[nH]c(-c3cnn(Cc4cccc(F)c4)c3)nc2n(C)c1=O

Ratio Ki [1]: 26
Ki [2]: 0.007 µM
Ki [3]: 0.185 µM
Ki [4]: 0.073 µM
Ki [5]: 0.035 µM
Ratio Ki [6]: 10
Ratio Ki [7]: 5
SMILES: Cn1c(=O)n(CC2CC2)c(=O)c2[nH]c(-c3cnn(Cc4cccc(F)c4)c3)nc21

Ratio Ki [1]: 130
Ki [2]: 0.002 µM
Ki [3]: 0.26 µM
Ki [4]: 0.073 µM
Ki [5]: 0.092 µM
Ratio Ki [6]: 36
Ratio Ki [7]: 46
SMILES: CCn1c(=O)c2[nH]c(-c3cnn(Cc4ccccc4)c3)nc2n(C)c1=O
